Measured values published in ChEMBL document CHEMBL1641462, “Synthesis and in vivo evaluation of ¹⁸F-fluoroethyl GF120918 and XR9576 as positron emission tomography probes for assessing the function of drug efflux transporters” (Bioorg Med Chem, 2011).

What was measured:
[1] = system: Blood; assay: Biodistribution in FVB mouse blood assessed per gram of tissue at 1 to 4.8 MBq, iv after 5 mins; format: ADME, organism-based; conditions: in vivo
Procedure, shortened: (§1)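 Male FVB mice (8–10 weeks, 25–29 g) received tracer iv (1.0–4.8 MBq, 7.1–34 pmol). Killed by cervical dislocation at 5, 15, 30, 60 or 90 min. Blood taken by heart puncture; tissues dissected, weighed and gamma-counted. Activity decay-corrected to injection time and given as %ID/g; mean ± SD, n = 4 per time point.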

[2] = system: Lung; assay: Biodistribution in FVB mouse lung assessed per gram of tissue at 1 to 4.8 MBq, iv after 5 mins; format: ADME, organism-based; conditions: in vivo; procedure, shortened: as §1
[3] = system: Liver; assay: Biodistribution in FVB mouse liver assessed per gram of tissue at 1 to 4.8 MBq, iv after 5 mins; format: ADME, organism-based; conditions: in vivo; procedure, shortened: as §1
[4] = system: Spleen; assay: Biodistribution in FVB mouse spleen assessed per gram of tissue at 1 to 4.8 MBq, iv after 5 mins; format: ADME, organism-based; conditions: in vivo
Procedure, shortened: (§2)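 Male FVB mice (8–10 weeks, 25–29 g) given tracer 1.0–4.8 MBq/7.1–34 pmol iv; killed by cervical dislocation at set times (n = 4 per group). Blood by heart puncture; tissues dissected, weighed and gamma counted. Radioactivity decay-corrected to injection time, expressed as %ID/g, mean ± SD.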

[5] = Biodistribution in FVB mouse small intestine assessed per gram of tissue at 1 to 4.8 MBq, iv after 5 mins; format: ADME, organism-based; conditions: in vivo; procedure, shortened: as §2
[6] = system: Muscle tissue; assay: Biodistribution in FVB mouse muscle assessed per gram of tissue at 1 to 4.8 MBq, iv after 5 mins; format: ADME, organism-based; conditions: in vivo; procedure, shortened: as §1
[7] = system: Brain; assay: Biodistribution in FVB mouse brain assessed per gram of tissue at 1 to 4.8 MBq, iv after 5 mins; format: ADME, organism-based; conditions: in vivo; procedure, shortened: as §1
[8] = system: Liver; assay: Biodistribution in FVB mouse liver assessed per gram of tissue at 1 to 4.8 MBq, iv after 15 mins; format: ADME, organism-based; conditions: in vivo, 0.25 h; procedure, shortened: as §1
[9] = system: Pancreas; assay: Biodistribution in FVB mouse pancreas assessed per gram of tissue at 1 to 4.8 MBq, iv after 15 mins; format: ADME, organism-based; conditions: in vivo, 0.25 h; procedure, shortened: as §2
[10] = system: Spleen; assay: Biodistribution in FVB mouse spleen assessed per gram of tissue at 1 to 4.8 MBq, iv after 15 mins; format: ADME, organism-based; conditions: in vivo, 0.25 h; procedure, shortened: as §2
[11] = system: Kidney; assay: Biodistribution in FVB mouse kidney assessed per gram of tissue at 1 to 4.8 MBq, iv after 15 mins; format: ADME, organism-based; conditions: in vivo, 0.25 h; procedure, shortened: as §1
[12] = Biodistribution in FVB mouse small intestine assessed per gram of tissue at 1 to 4.8 MBq, iv after 15 mins; format: ADME, organism-based; conditions: in vivo, 0.25 h; procedure, shortened: as §2
[13] = system: Muscle tissue; assay: Biodistribution in FVB mouse muscle assessed per gram of tissue at 1 to 4.8 MBq, iv after 15 mins; format: ADME, organism-based; conditions: in vivo, 0.25 h; procedure, shortened: as §1
[14] = system: Blood; assay: Biodistribution in FVB mouse blood assessed per gram of tissue at 1 to 4.8 MBq, iv after 30 mins; format: ADME, organism-based; conditions: in vivo, 0.5 h; procedure, shortened: as §1
[15] = system: Liver; assay: Biodistribution in FVB mouse liver assessed per gram of tissue at 1 to 4.8 MBq, iv after 30 mins; format: ADME, organism-based; conditions: in vivo, 0.5 h; procedure, shortened: as §1
[16] = system: Pancreas; assay: Biodistribution in FVB mouse pancreas assessed per gram of tissue at 1 to 4.8 MBq, iv after 30 mins; format: ADME, organism-based; conditions: in vivo, 0.5 h; procedure, shortened: as §2
[17] = system: Spleen; assay: Biodistribution in FVB mouse spleen assessed per gram of tissue at 1 to 4.8 MBq, iv after 30 mins; format: ADME, organism-based; conditions: in vivo, 0.5 h; procedure, shortened: as §2
[18] = system: Kidney; assay: Biodistribution in FVB mouse kidney assessed per gram of tissue at 1 to 4.8 MBq, iv after 30 mins; format: ADME, organism-based; conditions: in vivo, 0.5 h; procedure, shortened: as §1
[19] = system: Brain; assay: Biodistribution in FVB mouse brain assessed per gram of tissue at 1 to 4.8 MBq, iv after 30 mins; format: ADME, organism-based; conditions: in vivo, 0.5 h; procedure, shortened: as §1
[20] = system: Blood; assay: Biodistribution in FVB mouse blood assessed per gram of tissue at 1 to 4.8 MBq, iv after 60 mins; format: ADME, organism-based; conditions: in vivo, 1 h; procedure, shortened: as §1
[21] = system: Liver; assay: Biodistribution in FVB mouse liver assessed per gram of tissue at 1 to 4.8 MBq, iv after 60 mins; format: ADME, organism-based; conditions: in vivo, 1 h; procedure, shortened: as §1
[22] = system: Heart; assay: Biodistribution in FVB mouse heart assessed per gram of tissue at 1 to 4.8 MBq, iv after 90 mins; format: ADME, organism-based; conditions: in vivo, 1.5 h; procedure, shortened: as §1
[23] = system: Lung; assay: Biodistribution in FVB mouse lung assessed per gram of tissue at 1 to 4.8 MBq, iv after 90 mins; format: ADME, organism-based; conditions: in vivo, 1.5 h; procedure, shortened: as §1
[24] = system: Kidney; assay: Biodistribution in FVB mouse kidney assessed per gram of tissue at 1 to 4.8 MBq, iv after 90 mins; format: ADME, organism-based; conditions: in vivo, 1.5 h; procedure, shortened: as §1
[25] = system: Muscle tissue; assay: Biodistribution in FVB mouse muscle assessed per gram of tissue at 1 to 4.8 MBq, iv after 90 mins; format: ADME, organism-based; conditions: in vivo, 1.5 h; procedure, shortened: as §1
[26] = system: Bone; assay: Biodistribution in FVB mouse bone assessed per gram of tissue at 1 to 4.8 MBq, iv after 90 mins; format: ADME, organism-based, Bone element; conditions: in vivo, 1.5 h; procedure, shortened: as §1
[27] = system: Plasma; assay: Metabolic stability in FVB mouse plasma assessed as recovery of radioactivity at 1 to 4.8 MBq, iv by HPLC analysis; format: ADME, organism-based; conditions: in vivo
Procedure, shortened: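 Brain homogenate or plasma from tracer plus GF120918 (5 mg/kg) co-injected FVB mice deproteinized with equal volume ice-cold acetonitrile; radioactivity in supernatant, precipitate and HPLC waste gamma counted to give recovery, mean ± SD (n = 7).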

[28] = system: Brain; assay: Biodistribution in BCRP knockout mouse brain at 3.3 to 4.9 MBq, iv after up to 60 mins; format: ADME, organism-based; conditions: in vivo, 1 h
[29] = system: Brain; assay: AUC (0 to 60 mins) in wild type mouse brain at 2.8 to 5.6 MBq, iv; format: ADME, organism-based; conditions: in vivo
Procedure, shortened: (§3)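 Small-animal PET in male wild-type and knockout mice under isoflurane (1.0–1.5%), prone on the scanner bed. Tracer (2.8–5.6 MBq, 20–40 pmol) given iv, with or without co-injected GF120918 at 5 mg/kg. Dynamic 60-min list-mode scan. Decay-corrected SUV read from ROIs on brain, and on the ventricular cavity for blood. AUC taken over 0–60 min in SUV·min; n = 4 per group.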

[30] = system: Brain; assay: AUC (0 to 60 mins) in P-gp/BCRP knockout mouse brain at 2.8 to 5.6 MBq, iv; format: ADME, organism-based; conditions: in vivo; procedure, shortened: as §3
[31] = system: Brain; assay: Ratio of AUC (0 to 60 mins) in P-gp knockout mouse brain to AUC (0 to 60 mins) in wild type mouse brain at 2.8 to 5.6 MBq, iv; format: ADME, organism-based; conditions: in vivo
[32] = system: Brain; assay: AUC (0 to 60 mins) in P-gp knockout mouse brain at 2.8 to 5.6 MBq, iv; format: ADME, organism-based; conditions: in vivo; procedure, shortened: as §3
[33] = system: Brain; assay: AUC (0 to 60 mins) in BCRP knockout mouse brain at 2.8 to 5.6 MBq, iv; format: ADME, organism-based; conditions: in vivo; procedure, shortened: as §3
[34] = system: Brain; assay: Ratio of AUC (0 to 60 mins) in wild type mouse brain to AUC (0 to 60 mins) in wild type mouse brain at 2.8 to 5.6 MBq, iv co-administered with GF120918; format: ADME, organism-based; conditions: in vivo
[35] = system: Brain; assay: AUC (0 to 60 mins) in wild type mouse brain at 2.8 to 5.6 MBq, iv co-administered with GF120918; format: ADME, organism-based; conditions: in vivo; procedure, shortened: as §3
[36] = system: Blood; assay: AUC (0 to 60 mins) in P-gp knockout mouse blood at 2.8 to 5.6 MBq, iv; format: ADME, tissue-based; procedure, shortened: as §3
[37] = system: Blood; assay: AUC (0 to 60 mins) in BCRP knockout mouse blood at 2.8 to 5.6 MBq, iv; format: ADME, tissue-based; procedure, shortened: as §3
[38] = Fold increase in testis-to-blood ratio of drug level in FVB mouse at 1 to 4.8 MBq, iv co-administered with 5 mg/kg, iv of GF120918; conditions: testis and blood, with GF120918, 5 mg/kg iv

| SMILES | Drug uptake [1] [% ID/g] | Drug uptake [2] [% ID/g] | Drug uptake [3] [% ID/g] | Drug uptake [4] [% ID/g] | Drug uptake [5] [% ID/g] | Drug uptake [6] [% ID/g] | Drug uptake [7] [% ID/g] | Drug uptake [8] [% ID/g] | Drug uptake [9] [% ID/g] | Drug uptake [10] [% ID/g] | Drug uptake [11] [% ID/g] | Drug uptake [12] [% ID/g] | Drug uptake [13] [% ID/g] | Drug uptake [14] [% ID/g] | Drug uptake [15] [% ID/g] | Drug uptake [16] [% ID/g] | Drug uptake [17] [% ID/g] | Drug uptake [18] [% ID/g] | Drug uptake [19] [% ID/g] | Drug uptake [20] [% ID/g] | other results |
| --- | --- | --- | --- | --- | --- | --- | --- | --- | --- | --- | --- | --- | --- | --- | --- | --- | --- | --- | --- | --- | --- |
| COc1cc(NC(=O)c2cnc3ccccc3c2)c(C(=O)Nc2ccc(CCN3CCc4cc(OC)c(OCC[18F])cc4C3)cc2)cc1OC | 1.39 | 22.5 | 29.33 | 5.12 | 5.67 | 2.23 | 0.13 | 31.06 | 8.27 | 6.73 | 16.09 | 9.42 | 1.61 | 0.63 | 23.23 | 8.56 | 6.34 | 11.34 | 0.11 | 0.61 | Drug uptake [21]: 25.4 % ID/g; Drug uptake [22]: 1.74 % ID/g; Drug uptake [23]: 15.76 % ID/g; Drug uptake [24]: 10.17 % ID/g; Drug uptake [25]: 0.68 % ID/g; Drug uptake [26]: 1.45 % ID/g; Stability [27]: 95.3%; Activity [28]: Active; SUV [29]: 4; AUC [30]: 32.9 SUV·min; Ratio AUC [31]: 2.3; SUV [32]: 9.1; SUV [33]: 6.5; Ratio AUC [34]: 7.1; AUC [35]: 28.1 SUV·min; AUC [36]: 45 SUV·min; AUC [37]: 42.2 SUV·min; Fold increase [38]: 5 |
| COc1cc2c(cc1OC)CN(CCc1ccc(NC(=O)c3cccc4c(=O)c5cccc(OCC[18F])c5[nH]c34)cc1)CC2 | 1.39 | 19.6 | 4.88 | 4.76 | 4.51 | 1.75 | 0.18 | 5.99 | 9.68 | 5.34 | 24.17 | 7.09 | 1.18 | 0.65 | 5.35 | 11.15 | 5.82 | 19.45 | 0.14 | 0.4 | Drug uptake [21]: 11.6 % ID/g; Drug uptake [22]: 0.85 % ID/g; Drug uptake [23]: 4.09 % ID/g; Drug uptake [24]: 19.98 % ID/g; Drug uptake [25]: 0.38 % ID/g; Drug uptake [26]: 1.3 % ID/g; Stability [27]: 94.1%; Activity [28]: Active; SUV [29]: 4.4; AUC [30]: 39.8 SUV·min; Ratio AUC [31]: 2.4; SUV [32]: 10.6; SUV [33]: 5; Ratio AUC [34]: 6.9; AUC [35]: 30.2 SUV·min; AUC [36]: 23.5 SUV·min; AUC [37]: 25.3 SUV·min; Fold increase [38]: 7 |
